This note sets out measurements from PubChem BioAssay AID652011 (Sanford-Burnham Center for Chemical Genomics, 2013).

The source made the active and inactive calls.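 How the source made its calls: active means IC50 of 10 µM or lower on HIF-2a in both cell lines, but not on HIF-1a; inactive means the rest, including compounds also potent on HIF-1a.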 Where only a bound is given, the exact number is not on record here.

Holding throughout (test): HIF-1a and HIF-2a reporter inhibitors, SAR follow-up, cell-based, luminescence, MIAPaCa-2, 786-0, panel (AID 652011)
Test [1] has as its target Endothelial PAS domain-containing protein 1 (Homo sapiens) (UniProt Q99814). The conditions noted are these: MIAPaCa-2/PANC HIF reporter, luciferase luminescence, desferoxamine, overnight; HIF2a PANC cells; mean of runs. In outline: (§1)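 Also added: desferoxamine added before compound. Dosing: compounds from 10 mM and 0.3125 mM stocks, 1% DMSO final. Timing: overnight seeding and compound exposure, 37 °C, 5% CO2, 10-min detection. Detection: luciferase luminescence with One-Glo reagent.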

A further test has as its system HIF1a. The conditions noted are these: MIAPaCa-2/PANC HIF reporter, luciferase luminescence, desferoxamine, overnight. The method in brief: as §1
In another test the test system is HIF2a PANC. As to conditions: MIAPaCa-2/PANC HIF reporter, luciferase luminescence, desferoxamine, overnight. In outline: as §1
For test [2], the target named is Hypoxia-inducible factor 1-alpha (Homo sapiens) (UniProt Q16665). As to conditions: MIAPaCa-2/PANC HIF reporter, luciferase luminescence, desferoxamine, overnight; HIF1a; mean of runs. The method in brief:
as §1

Where [3] appears, read: run 1, individual run IC50, panel line.
The mark [4] stands for this setting: run 2, individual run IC50, panel line.

Sequence of Hypoxia-inducible factor 1-alpha (Homo sapiens) (Q16665 whole entry, looked up): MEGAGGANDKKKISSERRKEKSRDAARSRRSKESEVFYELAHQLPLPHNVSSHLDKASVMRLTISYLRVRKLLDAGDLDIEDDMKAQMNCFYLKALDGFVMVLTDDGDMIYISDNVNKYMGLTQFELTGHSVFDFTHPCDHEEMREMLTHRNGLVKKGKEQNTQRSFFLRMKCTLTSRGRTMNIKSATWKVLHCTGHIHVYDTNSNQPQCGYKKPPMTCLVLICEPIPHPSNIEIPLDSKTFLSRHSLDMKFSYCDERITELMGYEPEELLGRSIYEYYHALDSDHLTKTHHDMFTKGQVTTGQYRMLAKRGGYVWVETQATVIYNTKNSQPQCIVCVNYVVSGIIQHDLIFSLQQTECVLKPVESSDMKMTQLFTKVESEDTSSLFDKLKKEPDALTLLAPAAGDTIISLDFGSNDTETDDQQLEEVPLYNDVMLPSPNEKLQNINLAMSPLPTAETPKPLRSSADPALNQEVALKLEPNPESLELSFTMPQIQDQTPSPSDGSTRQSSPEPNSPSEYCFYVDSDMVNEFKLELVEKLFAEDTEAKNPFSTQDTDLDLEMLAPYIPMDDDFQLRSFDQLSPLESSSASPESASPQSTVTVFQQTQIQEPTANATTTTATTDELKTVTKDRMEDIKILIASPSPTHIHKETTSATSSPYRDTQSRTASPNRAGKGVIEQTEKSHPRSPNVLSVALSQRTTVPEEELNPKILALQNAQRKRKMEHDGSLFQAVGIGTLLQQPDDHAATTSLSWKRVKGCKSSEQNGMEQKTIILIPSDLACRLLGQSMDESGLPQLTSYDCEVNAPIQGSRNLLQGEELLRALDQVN
Sequence of Endothelial PAS domain-containing protein 1 (Homo sapiens) (Q99814 whole entry, looked up, the tested form may be a part): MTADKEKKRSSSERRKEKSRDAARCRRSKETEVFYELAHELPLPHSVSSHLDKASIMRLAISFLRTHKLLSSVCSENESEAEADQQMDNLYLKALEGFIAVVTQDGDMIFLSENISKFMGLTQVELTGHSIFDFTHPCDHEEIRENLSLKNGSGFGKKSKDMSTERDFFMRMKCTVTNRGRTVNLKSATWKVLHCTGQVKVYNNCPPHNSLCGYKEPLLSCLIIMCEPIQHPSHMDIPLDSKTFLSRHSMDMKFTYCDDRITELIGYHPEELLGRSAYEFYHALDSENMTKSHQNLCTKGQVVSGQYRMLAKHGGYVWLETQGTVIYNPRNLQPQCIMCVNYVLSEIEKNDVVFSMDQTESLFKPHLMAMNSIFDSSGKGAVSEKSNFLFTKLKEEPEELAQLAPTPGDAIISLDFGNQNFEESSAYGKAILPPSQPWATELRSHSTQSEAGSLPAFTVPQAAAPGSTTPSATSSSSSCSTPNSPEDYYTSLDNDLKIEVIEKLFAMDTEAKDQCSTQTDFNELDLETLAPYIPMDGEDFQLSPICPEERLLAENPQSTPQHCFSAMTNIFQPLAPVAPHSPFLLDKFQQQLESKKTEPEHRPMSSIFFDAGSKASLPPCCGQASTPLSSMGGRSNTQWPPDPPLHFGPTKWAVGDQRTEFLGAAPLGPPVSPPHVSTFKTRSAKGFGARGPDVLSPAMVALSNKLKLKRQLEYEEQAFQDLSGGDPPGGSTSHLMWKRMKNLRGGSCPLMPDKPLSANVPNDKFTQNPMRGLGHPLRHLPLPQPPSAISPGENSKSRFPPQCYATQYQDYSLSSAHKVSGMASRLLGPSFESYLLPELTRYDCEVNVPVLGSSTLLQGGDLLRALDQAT

In general, IC50 refers to the concentration that inhibits the measured activity by half. For the molecule `CC(C)(C)c1ccc(-c2noc(CCC(=O)Nc3cccnc3)n2)cc1`, the IC50 in test [1] is less than 190 nM; in the test on HIF1a (setting [3]) it was 38.1 µM; in the test with HIF1a (setting [4]), 28.6 µM; with HIF2a PANC (setting [3]), less than 190 nM; in the test on HIF2a PANC (setting [4]), less than 190 nM; in test [2], 33400 nM.

Turning to `COc1cccc(NC(=O)CCc2nc(-c3ccc(C(C)(C)C)cc3)no2)c1`, the IC50 in test [1] was less than 190 nM; with HIF1a (setting [3]) it was less than 0.19 µM; in the test with HIF1a (setting [4]), 0.229 µM; with HIF2a PANC (setting [3]) it was less than 190 nM; in the test on HIF2a PANC (setting [4]), less than 190 nM; in test [2], 229 nM.

`CC(C)(C)c1ccc(-c2noc(CCC(=O)NC3CCCC3)n2)cc1`: the IC50 was less than 190 nM in test [1]; greater than 99 µM with HIF1a (setting [3]); less than 0.19 µM in the test with HIF1a (setting [4]); less than 190 nM with HIF2a PANC (setting [3]); less than 190 nM in the test on HIF2a PANC (setting [4]); 49600 nM in test [2].

As for `CC(C)(C)c1ccc(-c2noc(CCC(=O)O)n2)cc1`, the IC50 in test [1] is less than 190 nM; in the test with HIF1a (setting [3]), less than 0.19 µM; in the test on HIF1a (setting [4]), less than 0.19 µM; in the test with HIF2a PANC (setting [3]) it was less than 190 nM; with HIF2a PANC (setting [4]) it was less than 190 nM; in test [2], less than 190 nM.

`COc1ccccc1NC(=O)CCc1nc(-c2ccc(C(C)(C)C)cc2)no1`: the IC50 in test [1] was less than 190 nM; with HIF1a (setting [3]), greater than 99 µM; in the test on HIF1a (setting [4]), 0.647 µM; in the test with HIF2a PANC (setting [3]), less than 190 nM; with HIF2a PANC (setting [4]), less than 190 nM; in test [2], 647 nM.

As to `CCOc1ccc(-c2noc(CCC(=O)O)n2)cc1`, the IC50 in test [1] was 5860 nM; in the test on HIF1a (setting [3]), 1.17 µM; with HIF1a (setting [4]), 1.51 µM; in the test on HIF2a PANC (setting [3]), 4440 nM; in the test on HIF2a PANC (setting [4]) it was 7280 nM; in test [2], 1340 nM.

Turning to `COC(=O)CCc1nc(-c2ccc(C(C)(C)C)cc2)no1`, the IC50 in test [1] was less than 190 nM; with HIF1a (setting [3]), less than 1 µM; in the test with HIF1a (setting [4]) it was less than 0.19 µM; in the test on HIF2a PANC (setting [3]), less than 190 nM; in the test with HIF2a PANC (setting [4]), less than 190 nM; in test [2], less than 190 nM.

In the case of `CCc1ccc(-c2noc(CCC(=O)NC(C)(C)C)n2)cc1`, the IC50 in test [1] is > 99000 nM (inactive); in the test on HIF1a (setting [3]), greater than 99 µM; in the test on HIF1a (setting [4]) it was greater than 99 µM; in the test on HIF2a PANC (setting [3]), greater than 99000 nM; in the test with HIF2a PANC (setting [4]), greater than 99000 nM.

With `CC(C)(C)c1ccc(-c2noc(CCC(=O)Nc3cccc([N+](=O)[O-])c3)n2)cc1`, the IC50 in test [1] is less than 190 nM; in the test on HIF1a (setting [3]) it was 9.87 µM; in the test with HIF1a (setting [4]), 6.7 µM; with HIF2a PANC (setting [3]) it was less than 190 nM; with HIF2a PANC (setting [4]) it was less than 190 nM; in test [2], 8290 nM.

Take `CCCCc1ccc(-c2noc(CCC(=O)NC(C)(C)C)n2)cc1`: the IC50 is less than 190 nM in test [1]; greater than 99 µM with HIF1a (setting [3]); greater than 99 µM with HIF1a (setting [4]); less than 190 nM in the test on HIF2a PANC (setting [3]); less than 190 nM in the test with HIF2a PANC (setting [4]).

Consider `CNC(=O)CCc1nc(-c2ccc(C(C)C)cc2)no1`, for which the IC50 is less than 190 nM in test [1]; greater than 99 µM in the test with HIF1a (setting [3]); greater than 99 µM in the test with HIF1a (setting [4]); less than 190 nM with HIF2a PANC (setting [3]); less than 190 nM in the test with HIF2a PANC (setting [4]).

As to `CC(C)(C)c1ccc(-c2noc(CCC(=O)NC3CCC3)n2)cc1`, the IC50 in test [1] was less than 190 nM; in the test on HIF1a (setting [3]), greater than 99 µM; in the test with HIF1a (setting [4]), greater than 99 µM; in the test on HIF2a PANC (setting [3]), less than 10000 nM; in the test with HIF2a PANC (setting [4]) it was less than 190 nM.

With `CC(C)NC(=O)CCc1nc(-c2ccc(C(C)(C)C)cc2)no1`, the IC50 in test [1] was less than 190 nM; with HIF1a (setting [3]), greater than 99 µM; with HIF1a (setting [4]), greater than 99 µM; with HIF2a PANC (setting [3]) it was less than 10000 nM; in the test with HIF2a PANC (setting [4]) it was less than 190 nM.

On to `CC(C)(C)c1ccc(-c2noc(CCC(=O)NC3CCCCC3)n2)cc1`, for which the IC50 in test [1] was less than 190 nM; in the test on HIF1a (setting [3]), greater than 99 µM; in the test on HIF1a (setting [4]), 38 µM; in the test on HIF2a PANC (setting [3]), less than 190 nM; with HIF2a PANC (setting [4]) it was less than 190 nM; in test [2] it was 38000 nM.

In the case of `CC(C)(C)c1ccc(-c2noc(CCC(=O)N3CCCCC3)n2)cc1`, the IC50 result in test [1] is “inactive”. The IC50 in the test on HIF1a (setting [3]) is greater than 99 µM; in the test on HIF1a (setting [4]) it was greater than 99 µM; in the test on HIF2a PANC (setting [3]), greater than 99000 nM; in the test with HIF2a PANC (setting [4]) it was 38200 nM.

For `CCNC(=O)CCc1nc(-c2ccc(OCC)cc2)no1`, the IC50 is > 99000 nM (inactive) in test [1]; greater than 99 µM in the test with HIF1a (setting [3]); greater than 99 µM in the test on HIF1a (setting [4]); greater than 99000 nM with HIF2a PANC (setting [3]); greater than 99000 nM with HIF2a PANC (setting [4]).

As to `CCCCc1ccc(-c2noc(CCC(=O)NC3CC3)n2)cc1`, the IC50 entry in test [1] was “inactive”. For the same molecule, the IC50 with HIF1a (setting [3]) was greater than 99 µM; in the test with HIF1a (setting [4]), greater than 99 µM; in the test on HIF2a PANC (setting [3]), greater than 99000 nM; in the test on HIF2a PANC (setting [4]), less than 190 nM.

Consider `CCC(C)NC(=O)CCc1nc(-c2ccc(C(C)(C)C)cc2)no1` (stereo not given), for which the IC50 in test [1] was > 99000 nM (inactive); in the test with HIF1a (setting [3]), greater than 99 µM; in the test with HIF1a (setting [4]), greater than 99 µM; in the test with HIF2a PANC (setting [3]) it was greater than 99000 nM; in the test on HIF2a PANC (setting [4]), greater than 99000 nM.

For the molecule `CC(C)c1ccc(-c2noc(CCC(=O)NC3CC3)n2)cc1`, the IC50 was > 99000 nM (inactive) in test [1]; greater than 99 µM in the test with HIF1a (setting [3]); greater than 99 µM with HIF1a (setting [4]); greater than 99000 nM with HIF2a PANC (setting [3]); greater than 99000 nM with HIF2a PANC (setting [4]).

In the case of `CCCCc1ccc(-c2noc(CCC(=O)NC(C)CC)n2)cc1` (stereo not given), the IC50 in test [1] was less than 190 nM; in the test on HIF1a (setting [3]), greater than 99 µM; in the test on HIF1a (setting [4]), greater than 99 µM; in the test with HIF2a PANC (setting [3]), less than 190 nM; in the test with HIF2a PANC (setting [4]), less than 190 nM.

On to `CCOc1ccccc1NC(=O)CCc1nc(-c2ccc(C(C)(C)C)cc2)no1`, for which the IC50 in test [1] was less than 190 nM; in the test with HIF1a (setting [3]), greater than 99 µM; in the test on HIF1a (setting [4]), 0.973 µM; with HIF2a PANC (setting [3]), less than 190 nM; in the test with HIF2a PANC (setting [4]), less than 190 nM; in test [2], 973 nM.

As to `CNC(=O)CCc1nc(-c2ccc(C)cc2)no1`, the IC50 result in test [1] was “inactive”. The IC50 in the test on HIF1a (setting [3]) was greater than 99 µM; with HIF1a (setting [4]) it was greater than 99 µM; with HIF2a PANC (setting [3]) it was 48000 nM; with HIF2a PANC (setting [4]) it was greater than 99000 nM.
